Data: article PMC6263152 (Journal of medicinal chemistry, 2018)

Legend:
[1] = tested on: PC3-PIP (PSMA+) vs PC3 (PSMA−) cell containing myocutaneous tissue; assay: Ex vivo γ-scintillated biodistribution in mice bearing PC3 and PC3-PIP cells; set-up: species or system C57BL/6 mice; settings: 2 h after iv injection, γ-scintillation of excised tissue
Summary of the method: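 Male C57BL/6 mice, 5–6 weeks old, 20–25 g (n = 6), were given 3 × 10^6 (18 mg) PC3 cells s.c. in the left flank and PC3-PIP cells in the right flank. After 15 min, radiotracer (100 μL, 80 μCi, 25 μM; 2.5 nmol) went i.v. via the tail vein. Mice were killed by cervical dislocation at 2 h. Organs and flank myocutaneous tissue were weighed and γ-counted as %ID per gram, mean ± SEM.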

[2] = tested on: PC3-PIP (PSMA+) and PC3 (PSMA−) cell containing tissue; assay: PET/CT imaging in mice bearing PC3 and PC3-PIP cells; type: in vivo, C57BL/6 mice
Summary of the method: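 Male C57BL/6 mice received s.c. 3 × 10^6 (18 mg) PC3 cells in the left flank and PC3-PIP cells in the right flank (n = 6); mice without cells served as controls (n = 5). 15 min later, [18F]-labelled test compound (80 μCi, 2.5 nmol, 100 μL) was given i.v. by tail vein. A 10 min CT then a 15 min PET scan were acquired at 2 and 6 h, shown as maximum intensity projections.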

[3] = Optical properties in 1× PBS; type: physicochemical; settings: pH 7.5
[4] = Defluoridation stability; type: in vitro ADME
[5] = tested on: PC3 (PSMA−) cells; assay: FACS flow cytometry nonspecific binding control, PC3 cells
Summary of the method: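 PSMA− PC3 cells (luciferase/GFP-expressing) were incubated with 0.1–100 nM test compound for 1 h at 37 °C. Cell-bound fluorescence was read by flow cytometry in the Cy3 channel (488 nm, 22 mW excitation; 620/30 emission filter). Curves were fitted with a two-parameter exponential function. Flow experiments were run in duplicate.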

Activity in PC3-PIP (PSMA+) vs PC3 (PSMA−) containing myocutaneous tissue [1]: 175 fold | Liberation of [18F]-fluoride ion (defluoridation) in vivo [2]: not observed | Extinction coefficient ([3]; 1 mM PBS): 159 000 M^−1 cm^−1 | Quantum yield φ [3]: 0.06 | Defluoridation ([4]; 7 days room temperature incubation with fetal bovine serum): Less than 1% | Chemical decomposition (defluoridation) ([4]; physiological conditions): not observed
Structure (SMILES): CC1(C)C(/C=C/C=C2\N(CCCCCC(=O)NCCCC[C@H](NC(=O)N[C@H](CCC(=O)O)C(=O)O)C(=O)O)c3ccc(S(=O)(=O)O)cc3C2(C)C)=[N+](CCCCCC(=O)NCCCCn2cc(C[N+](C)(C)C[B-](F)(F)F)nn2)c2ccc(S(=O)(=O)O)cc21 [[^19F]-4, ((((1-(4-(6-(2-((E)-3-((Z)-1-(6-(((S)-5-Carboxy-5-(3-((R)-1,3-dicarboxypropyl)ureido)pentyl)amino)-6-oxohexyl)-3,3-dimethyl-5-sulfoindolin-2-ylidene)prop-1-en-1-yl)-3,3-dimethyl-5-sulfo-3H-indol-1-ium-1-yl)hexanamido)butyl)-1H-1,2,3-triazol-4-yl)methyl)dimethylammonio)methyl) Trifluoroborate]
Nonspecific binding to PC3 [5]: not observed
